Measurements pooled from the literature.
Lines come from different studies, so protocols differ.
Target: Activated CDC42 kinase 1 (TNK2, Homo sapiens, UniProt Q07912)

SMILES	effect on	method	concentration	remaining binding [%]
CN1CC[C@H](c2c(O)cc(O)c3c(=O)cc(-c4ccccc4Cl)oc23)[C@H](O)C1	cell-free assay	competition with immobilised ligand	0.1 µM	100
COc1cnc(Nc2cccc(S(N)(=O)=O)c2)nc1N1CCN(c2ccccc2)C(=O)C1	binding	competition with immobilised ligand	1 µM	100
COc1cc2ncnc(Nc3ccc(F)c(Cl)c3)c2cc1OCCCN1CCOCC1	cell-free assay	competition with immobilised ligand	0.1 µM	100
Cc1c(NC(=O)c2cc(C(N)=O)nc3cc(F)ccc23)c(C(F)(F)F)nn1Cc1ccc(C#N)cc1	cell-free assay	competition with immobilised ligand	1 µM	71
O=C(c1ccc(Nc2ncc(Cl)c(-c3ccc(Cl)s3)n2)cc1)N1CCC(N2CCCC2)CC1	binding	competition with immobilised ligand	1 µM	44
O=C(Nc1c[nH]nc1C(=O)NC1CCNCC1)c1cc(F)cc(F)c1	binding	competition with immobilised ligand	1 µM	100
CN(C)c1nccc(-c2cnc3ncccn23)n1	binding		1 µM	99
CNC(=O)c1cc(Oc2ccc(NC(=O)Nc3ccc(Cl)c(C(F)(F)F)c3)cc2)ccn1	cell-free assay	competition with immobilised ligand	0.1 µM	100
C[C@@H]1CCN(c2nccc(-c3cnn4ncccc34)n2)C1	binding		1 µM	100
CS(=O)(=O)CCNCc1ccc(-c2ccc3ncnc(Nc4ccc(OCc5cccc(F)c5)c(Cl)c4)c3c2)o1	cell-free assay	competition with immobilised ligand	0.1 µM	100
O=C(NS(=O)(=O)c1ccc(NCC2CCOCC2)c([N+](=O)[O-])c1)c1ccc(N2CCN(Cc3ccc(C(F)(F)F)cc3-c3ccc(Cl)cc3)CC2)cc1Oc1cnc2[nH]ccc2c1	cell-free assay	competition with immobilised ligand	1 µM	100
FC(F)(F)Oc1cccc(-c2cnc3ccc(-c4ccncc4)nn23)c1	binding	competition with immobilised ligand	5 µM	79
Cc1nc(Nc2ncc(C(=O)Nc3c(C)cccc3Cl)s2)cc(N2CCN(CCO)CC2)n1	cell-free assay	competition with immobilised ligand	10 µM	0
c1cnn2ncc(-c3ccnc(N4CCC45COC5)n3)c2c1	binding		1 µM	74
O=C(NCCCN1CCOCC1)c1ccc(Nc2nccc(-c3cc4ccccc4s3)n2)cc1	binding	competition with immobilised ligand	1 µM	63
F[C@@H]1CCN(c2nccc(-c3cnn4ncccc34)n2)C1	binding		1 µM	79

SMILES	effect on	method	concentration	remaining binding [%]
Cc1cc(C)c(-n2ccn3nc(-c4cccnc4)cc23)cc1NC(=O)c1cc(C#N)cc(S(F)(F)(F)(F)F)c1	cell-free assay	competition with immobilised ligand	0.1 µM	83.6
CN(C)c1nccc(-c2cnn3ncccc23)n1	binding		1 µM	100
CCS(=O)(=O)c1cc2cc(C[C@](O)(CC(C)(C)c3ccc(F)cc3C(N)=O)C(F)(F)F)[nH]c2cn1	cell-free assay	competition with immobilised ligand	1 µM	100
N[C@H]1CCN(c2nccc(-c3cnn4ncccc34)n2)C1	binding		1 µM	77
CCN(CC)CCNC(=O)c1c(C)[nH]c(/C=C2\C(=O)Nc3ccc(F)cc32)c1C	cell-free assay	competition with immobilised ligand	0.1 µM	93
c1cncc(-c2cccc(Nc3nccc(NC4CCCCC4)n3)c2)c1	binding	competition with immobilised ligand	10 µM	43
Cn1nc(C(F)(F)F)cc1-c1cnc(N2CCc3cc(S(=O)(=O)Nc4c(F)cc(Cl)cc4F)cc(N4CCCC4=O)c32)nc1	cell-free assay	competition with immobilised ligand	1 µM	100
CCN(CC)Cc1cc(Nc2ccnc3cc(Cl)ccc23)ccc1O	cell-free assay	competition with immobilised ligand	0.1 µM	89
Cc1c(C(=O)O)cc(-c2ccc(C3CCNCC3)cc2)c2ccc(-c3ccc(C(F)(F)F)cc3)cc12	binding	competition with immobilised ligand	1 µM	100
Cc1c(-c2ccccc2)oc2c(C(=O)OCCN3CCCCC3)cccc2c1=O	cell-free assay	competition with immobilised ligand	0.1 µM	100
O=C(c1ccc(Nc2ncc(Cl)c(-c3cc4ccccc4s3)n2)cc1)N1CCC(N2CCCC2)CC1	binding	competition with immobilised ligand	1 µM	54
CCN1CCN(Cc2ccc(C(=O)Nc3ccc(C)c(Oc4ccc5c(c4)CC(=O)N5)c3)cc2C(F)(F)F)CC1	binding	competition with immobilised ligand	1 µM	100
CNCc1ccccc1-c1csc([C@@H](C)Nc2nc(C)nc3cc(OC)c(OC)cc23)c1	cell-free assay	competition with immobilised ligand	1 µM	100
C[C@@H](c1ccc(-n2cnc3c(N)ncnc32)cc1)N1CCc2nn(C)c(Cc3ccccc3)c2C1=O	binding	competition with immobilised ligand	0.1 µM	82
C[C@@H]1CN(c2cc(-c3n[nH]c4ccc(OC5(C)CC5)cc34)ncn2)C[C@H](C)O1	cell-free assay	competition with immobilised ligand	0.1 µM	79
Nc1ncc2c(n1)-c1c([nH]c3ccc(C#CC4CC4)cc13)CCCC2	binding	competition with immobilised ligand	1 µM	100
